In ChEMBL document CHEMBL5614466, “Discovery of a Series of Macrocycles as Potent Inhibitors of Leishmania Infantum” (J Med Chem, 2024) one finds Activity and CC50 data, which are given here for 12 compounds.

For series [1], the system named is Trypanosoma brucei rhodesiense. The series can be described thus: Antitrypanosomal activity against axenic culture of Trypanosoma brucei rhodesiense infected in human MRC-5 SV2 cells assessed as reduction in parasite growth incubated for 72 hrs by resazurin reagent based fluorescence analysis. Type of series: functional, organism-based. In outline: (§1)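 Trypomastigotes were grown axenically in culture medium. Growth reduction was determined by the previously reported method, with and without added inhibitor.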

The test system of another series is Trypanosoma brucei. Put plainly: Antitrypanosomal activity against axenic culture of Trypanosoma brucei Squib 427 infected in human MRC-5 SV2 cells assessed as reduction in parasite growth incubated for 72 hrs by resazurin reagent based fluorescence analysis. In kind it is functional, organism-based. Summed up:
as §1
In general terms: Resazurin is reduced to fluorescent resorufin, in cell work by metabolically active cells.

Series [2] is described as follows: Cytotoxicity against human MRC5 cells. Type of series: toxicity, cell-based.
Series [3] is described as follows: Cytotoxicity against mouse Peritoneal macrophage. As to conditions: peritoneal macrophages. Type of series: toxicity, cell-based.

Each structure is given as a SMILES string. Calls of active or inactive are those of the source. The calls are words filed in the database; no cut-off is given here. Some results are limits rather than exact numbers.

For the compound `CC(C)(C)OC(=O)N[C@H]1Cc2ccc(cc2)Oc2ccc(cc2NC(=O)c2ccccn2)C(=O)CNC(=O)[C@@H](Cc2ccccc2)NC1=O`, the outcome in series [1] was Active. The outcome in the series on Trypanosoma brucei was inactive.
The like results for `CC(C)(C)OC(=O)N[C@H]1CCc2ccc(cc2)Oc2ccc(cc2NC(=O)c2ccccn2)C(=O)CNC(=O)[C@H](Cc2ccccc2)NC1=O` were, in that order, “Active” and “inactive”.
In general, CC50 refers to the concentration that lowers cell viability or growth by half. Regarding `CC(C)(C)OC(=O)N[C@H]1Cc2ccc(cc2)Oc2ccc(cc2)C(=O)CNC(=O)[C@H](Cc2ccccc2)NC1=O`, the CC50 in series [2] and in series [3] was more than 64 µM in each case.
Turning to `C[C@@H]1NC(=O)[C@@H](NC(=O)OC(C)(C)C)Cc2ccc(cc2)Oc2ccc(cc2NC(=O)c2ccccn2)C(=O)CNC1=O`, the outcome in series [1] was Active. In addition, the outcome in the series with Trypanosoma brucei was inactive.
As to `COc1ccc(C[C@H](NC(=O)OC(C)(C)C)C(=O)N[C@@H](Cc2ccccc2)C(=O)NCC(=O)c2cccc(NC(=O)c3ccccn3)c2)cc1`, in series [1], the result was Active. Also, the outcome in the series with Trypanosoma brucei was inactive.
In series [2], `CC(C)(C)OC(=O)N[C@H]1Cc2ccc(cc2)Oc2ccc(cc2NC(=O)c2ccccn2)C(=O)CNC(=O)[C@H](Cc2ccccc2)NC1=O` displayed a CC50 of more than 64 µM.
Turning to `CC(=O)N[C@H]1Cc2ccc(cc2)Oc2ccc(cc2NC(=O)c2ccccn2)C(=O)CNC(=O)[C@H](Cc2ccccc2)NC1=O`, the result in series [1] was Active. Moreover, the outcome in the series on Trypanosoma brucei was inactive.
On to `CC(C)(C)OC(=O)N[C@H]1Cc2ccc(cc2)Oc2ccc(cc2NC(=O)c2ccccn2)CCNC(=O)[C@H](Cc2ccccc2)NC1=O`, for which, in series [1], the outcome was Active. For the same compound, the CC50 in series [3] is more than 64 µM. In addition, in the series with Trypanosoma brucei, the outcome was inactive.
Regarding `CC(C)C[C@@H]1NC(=O)[C@@H](NC(=O)OC(C)(C)C)Cc2ccc(cc2)Oc2ccc(cc2NC(=O)c2ccccn2)C(=O)CNC1=O`, in series [1], the outcome was Active. Also, the result with Trypanosoma brucei was inactive.
Regarding `CC(=O)Nc1cc2ccc1Oc1ccc(cc1)C[C@H](NC(=O)OC(C)(C)C)C(=O)N[C@@H](Cc1ccccc1)C(=O)NCC2=O`, the CC50 in series [2] was more than 64 µM.
For the compound `CC(C)(C)OC(=O)N[C@H]1Cc2ccc(cc2)Oc2ccc(cc2NC(=O)c2ccccn2)C(=O)CNC(=O)[C@H](c2ccccc2)NC1=O`, the outcome in series [1] was Active. The outcome with Trypanosoma brucei was inactive.
For the compound `CC(C)(C)C(=O)N[C@H]1Cc2ccc(cc2)Oc2ccc(cc2NC(=O)c2ccccn2)C(=O)CNC(=O)[C@H](Cc2ccccc2)NC1=O`, the result in series [1] was Active. In addition, the outcome in the series with Trypanosoma brucei was inactive.
